Our source for the EC50, CC50 and selectivity ratio values is ChEMBL document CHEMBL4024801, “Synthesis and Structure-Activity Relationship (SAR) Studies of Novel Pyrazolopyridine Derivatives as Inhibitors of Enterovirus Replication” (J Med Chem, 2018).

The subject of one data set is Enterovirus A71. Nature of the data set: Antiviral activity against Enterovirus A71 infected in monkey LLC-MK2 cells assessed as protection against virus-induced cytopathic effect after 3 to 4 days by crystal violet staining-based spectrophotometric method. The format is functional, cell-based. Conditions: Enterovirus A. In short, it runs like this: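 EV-A71 was tested in LLC-MK2 cells grown in DMEM with 10% FBS, penicillin, streptomycin and glutamine, at a low MOI preset to give full CPE in 3–4 days. Compound was dissolved in DMSO and diluted 2-fold, in triplicate. Cells were fixed with formaldehyde when control CPE was maximal, then stained with crystal violet and read at OD590. EC50 came from a 7-point four-parameter or sigmoidal fit.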
For orientation: Cytopathic effects are the visible damage that an infection or toxin causes in cultured cells.

A further data set has as its system Coxsackievirus B3. Nature of the data set: Antiviral activity against Coxsackievirus B3 infected in human HeLa-RW cells assessed as protection against virus-induced cytopathic effect after 3 to 4 days by crystal violet staining-based spectrophotometric method. The class given is functional, cell-based. Conditions: Enterovirus B. In short, it runs like this: (§1)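 HeLa-RW cells grown in DMEM with penicillin, streptomycin, glutamine and 10% FBS. They were infected at a low MOI pre-set to give full CPE in 3-4 days. Compound in DMSO was added as serial 2-fold dilutions (7 points), each in triplicate. When control CPE was maximal, cells were fixed with 4% formaldehyde, stained with 0.25% crystal violet and read at OD590. EC50 came from a four-parameter or sigmoidal fit.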

For the next data set, the system named is Poliovirus 1. Nature of the data set: Antiviral activity against Poliovirus 1 infected in human HeLa-RW cells assessed as protection against virus-induced cytopathic effect after 3 to 4 days by crystal violet staining-based spectrophotometric method. The class given is functional, cell-based. Conditions: Enterovirus C. The method, boiled down: as §1
For the next data set, the system named is Poliovirus 3. Nature of the data set: Antiviral activity against Poliovirus 3 infected in human HeLa-RW cells assessed as protection against virus-induced cytopathic effect after 3 to 4 days by crystal violet staining-based spectrophotometric method. Conditions: Enterovirus C. The format is functional, cell-based. In short, it runs like this:
as §1

The next data set concerns LLC-MK2. Nature of the data set: Cytotoxicity against monkey LLC-MK2 cells after 3 to 4 days by crystal violet staining-based spectrophotometric method. The class given is cell-based, Macaca mulatta. Conditions: rhesus monkey. The method, boiled down: (§2)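 Uninfected cells (HeLa-RW or LLC-MK2, in DMEM with penicillin, streptomycin, glutamine and 10% FBS) were exposed to serial 2-fold compound dilutions for the same period as the CPE assay. They were then fixed with formaldehyde, stained with crystal violet and read by OD590 spectrophotometry to derive CC50. Values are means ± s.d. of 3 experiments, or the average of triplicates in one.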

Data set [1] is described as follows: Cytotoxicity against human HeLa-RW cells after 3 to 4 days by crystal violet staining-based spectrophotometric method. The format is cell-based. The method, boiled down: as §2
Data set [2] is described as follows: Selectivity index, ratio of CC50 for monkey LLC-MK2 cells to EC50 for Enterovirus A71. The class given is toxicity. Conditions: read-out: Ratio CC50/EC50. The method, boiled down: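 LLC-MK2 cells in DMEM with 10% FBS were used for both arms. For EC50, cells were infected with EV-A71 at a low MOI giving full CPE in 3–4 days and exposed to 2-fold compound dilutions, in triplicate. For CC50, uninfected cells got 2-fold dilutions for the same period. Both arms were formaldehyde-fixed, crystal violet-stained and read at OD590.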

Data set [3] can be described thus: Selectivity index, ratio of CC50 for human HeLa-RW cells to EC50 for Coxsackievirus B3. The format is toxicity. Conditions: read-out: Ratio CC50/EC50. In short, it runs like this: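 HeLa-RW cells in DMEM with 10% FBS were used for both arms. For EC50, cells were infected with CVB3-H3 at a low MOI giving full CPE in 3–4 days and exposed to 2-fold compound dilutions, in triplicate, with a 7-point fit. For CC50, uninfected cells got 2-fold dilutions for the same period. Both arms were fixed, crystal violet-stained and read at OD590.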

Data set [4] in a line: Selectivity index, ratio of CC50 for human HeLa-RW cells to EC50 for Poliovirus 1. Conditions: read-out: Ratio CC50/EC50. The format is toxicity. In short, it runs like this:
(§3)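 HeLa-RW cells grown in DMEM with penicillin, streptomycin, glutamine and 10% FBS were infected at a low MOI chosen to give full CPE in 3-4 days. Serial 2-fold compound dilutions from DMSO stocks were tested in triplicate. When control CPE was maximal, cells were formaldehyde-fixed, crystal violet-stained and read at OD590. EC50 came from a 7-point curve. CC50 used uninfected cells over the same period.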

Data set [5] can be described thus: Selectivity index, ratio of CC50 for human HeLa-RW cells to EC50 for Poliovirus 3. The format is toxicity. Conditions: read-out: Ratio CC50/EC50. In short, it runs like this: as §3

As usually defined, the EC50 is the midpoint of the concentration-response curve. The CC50 is the concentration that lowers cell viability or growth by half. As to `CC(C)n1ncc2c(C(=O)Nc3ccc(F)c(S(N)(=O)=O)c3)cc(-c3cccs3)nc21`, the EC50 in the data set with Enterovirus A71 is 0.8 µM; with Coxsackievirus B3, 1.1 µM; with Poliovirus 1, greater than 10 µM; in the data set with Poliovirus 3, greater than 10 µM. Besides, the CC50 in the data set on LLC-MK2 is 50 µM; in data set [1] (hela-rw), greater than 200 µM. The selectivity ratio was 62.5 in data set [2] and greater than 182 in [3].
Regarding `CC(C)n1ncc2c(NC(=O)c3ccc(F)cc3)cc(-c3cccs3)nc21`, the half-maximal effective concentration (EC50) was 4 µM with Enterovirus A71, 4.7 µM in the data set on Coxsackievirus B3, greater than 10 µM in the data set with Poliovirus 1 and greater than 10 µM with Poliovirus 3. For the same molecule, the values for the CC50 (in the data set with LLC-MK2; in [1] (hela-rw)) were 50 µM and 12 µM, respectively. The selectivity ratio in data set [2] amounted to 12.5; in [3] it was 2.6.
In the case of `CC(C)n1ncc2c(C(=O)Nc3cc(S(N)(=O)=O)ccc3F)cc(-c3cccs3)nc21`, the EC50 in the data set on Enterovirus A71 was 0.5 µM; in the data set on Coxsackievirus B3 it was 0.7 µM; in the data set with Poliovirus 1, 6.3 µM; with Poliovirus 3, 6.3 µM. Also, the CC50 came out at 25 µM with LLC-MK2 and 18 µM in [1] (hela-rw). The selectivity ratio in data set [2] worked out at 50; in [3] it was 25.7; in data set [4], 2.9; in [5] it was 2.9.
For the molecule `CC(C)n1ncc2c(C(=O)Nc3cncnc3)cc(-c3cccs3)nc21`, the EC50 with Enterovirus A71 was 0.4 µM; with Coxsackievirus B3 it was 0.7 µM; in the data set on Poliovirus 1, 10 µM; in the data set on Poliovirus 3 it was 10 µM. The CC50 in the data set on LLC-MK2 came to 20 µM; in data set [1] (hela-rw), 18 µM. The selectivity ratio was found to be 50 in data set [2], 25.7 in data set [3], 1.8 in data set [4] and 1.8 in [5].
Turning to `CC(C)n1ncc2c(C(=O)Nc3cccc(C(N)=O)c3)cc(-c3cccs3)nc21`, the EC50 in the data set with Enterovirus A71 stood at 0.8 µM; with Coxsackievirus B3, 0.7 µM; with Poliovirus 1 it was 6.3 µM; with Poliovirus 3, 6.3 µM. Also, the half-maximal cytotoxic concentration (CC50) in the data set with LLC-MK2 was determined as 25 µM; in data set [1] (hela-rw), 18 µM. Moreover, the selectivity ratio in [2] turned out to be 31.3; in data set [3], 25.7; in data set [4], 2.9; in data set [5], 2.9.
As to `CC(C)n1ccc2c(C(=O)Nc3cccnc3)cc(-c3cccs3)nc21`, the EC50 was 0.8 µM with Enterovirus A71, 1.3 µM in the data set on Coxsackievirus B3, greater than 10 µM in the data set on Poliovirus 1 and greater than 10 µM in the data set on Poliovirus 3. The CC50 in the data set with LLC-MK2 stood at 25 µM; in [1] (hela-rw), 18 µM. The selectivity ratio in [2] is 31.3; in data set [3], 13.8.
As for `CC(C)n1ncc2c(C(=O)Nc3cccnc3)cc(-c3cccs3)nc21`, the EC50 with Enterovirus A71 came to 0.5 µM; in the data set on Coxsackievirus B3, 0.4 µM; in the data set on Poliovirus 1, 10 µM; in the data set on Poliovirus 3, 10 µM. The CC50 with LLC-MK2 was greater than 200 µM; in data set [1] (hela-rw) it was 25 µM. In addition, the selectivity ratio in data set [2] is greater than 400; in [3], 62.5; in data set [4], 2.5; in data set [5] it was 2.5.
As for `CC(C)n1ccc2c(C(=O)Nc3ccccn3)cc(-c3cccs3)nc21`, the EC50 in the data set on Enterovirus A71 was 1.2 µM; in the data set with Coxsackievirus B3 it was 2.2 µM; in the data set on Poliovirus 1, greater than 10 µM; in the data set on Poliovirus 3, greater than 10 µM. Also, the CC50 is greater than 200 µM with LLC-MK2 and 18.8 µM in data set [1] (hela-rw). For the same molecule, the selectivity ratio is greater than 167 in data set [2] and 8.5 in data set [3].
As for `CC(C)n1ncc2c(C(=O)Nc3cccnc3)cc(-c3ccsc3)nc21`, the EC50 is 2.4 µM in the data set with Enterovirus A71, 0.6 µM with Coxsackievirus B3, greater than 10 µM in the data set with Poliovirus 1 and greater than 10 µM in the data set with Poliovirus 3. For the same molecule, the CC50 was found to be 37 µM with LLC-MK2 and 18 µM in [1] (hela-rw). The figures for the selectivity ratio in data set [2] and in data set [3] were 15.4 and 30, respectively.
As to `CC(C)n1ncc2c(C(=O)Nc3ccccc3F)cc(-c3cccs3)nc21`, the half-maximal effective concentration (EC50) in the data set with Enterovirus A71 was 2.3 µM; with Coxsackievirus B3, 1.4 µM; in the data set on Poliovirus 1 it was 7 µM; in the data set on Poliovirus 3, 7 µM. The results for the CC50 (in the data set on LLC-MK2; in [1] (hela-rw)) were 50 µM and 12.5 µM, respectively. Moreover, the selectivity ratio stood at 21.7 in data set [2], 8.9 in data set [3], 1.8 in [4] and 1.8 in data set [5].
As to `CC(C)n1ncc2c(C(=O)N3CCc4cccnc43)cc(-c3cccs3)nc21`, the EC50 in the data set on Enterovirus A71 was 12.5 µM; with Coxsackievirus B3, 9.4 µM; with Poliovirus 1, greater than 10 µM; with Poliovirus 3, greater than 10 µM. The CC50 with LLC-MK2 amounted to 50 µM; in data set [1] (hela-rw), 37.5 µM. Besides, the selectivity ratio in data set [2] and in [3] was 4 in each case.
With `CC(C)n1ncc2c(C(=O)Nc3cccc(S(N)(=O)=O)c3)cc(-c3cccs3)nc21`, the EC50 was found to be 1.3 µM in the data set with Enterovirus A71, 1.3 µM in the data set on Coxsackievirus B3, 5 µM in the data set with Poliovirus 1 and 5 µM with Poliovirus 3. The results for the CC50 (in the data set on LLC-MK2; in [1] (HeLa-RW cells)) were 25 µM and 50 to 200 µM, respectively. The selectivity ratio in data set [2] is 19.2; in data set [3], 167; in data set [4] it was 10; in [5] it was 10.
Consider `CC(C)n1ncc2c(C(=O)Nc3ccc(F)cn3)cc(-c3cccs3)nc21`, for which the EC50 is 1.2 µM with Enterovirus A71, 0.7 µM in the data set with Coxsackievirus B3, greater than 10 µM in the data set on Poliovirus 1 and greater than 10 µM in the data set with Poliovirus 3. The CC50 in the data set with LLC-MK2 was greater than 200 µM; in [1] (hela-rw) it was 37.5 µM. In addition, the selectivity ratio is greater than 167 in data set [2] and 53.6 in data set [3].
Take `CC(C)n1ncc2c(C(=O)Nc3cc(C(N)=O)ccc3F)cc(-c3cccs3)nc21`: the EC50 with Enterovirus A71 was found to be 0.5 µM; in the data set on Coxsackievirus B3 it was 0.8 µM; with Poliovirus 1 it was 5 µM; in the data set with Poliovirus 3 it was 5 µM. The figures for the CC50 (in the data set with LLC-MK2; in data set [1] (hela-rw)) were 25 µM and 18.8 µM, respectively. The selectivity ratio in [2] came out at 50; in data set [3] it was 23.5; in data set [4] it was 3.8; in [5], 3.8.
As to `CC(C)n1ncc2c(C(=O)N3CCc4cc(F)ccc43)cc(-c3cccs3)nc21`, the EC50 in the data set on Enterovirus A71 was 1.3 µM; in the data set with Coxsackievirus B3, 1.9 µM; in the data set on Poliovirus 1, 10 µM; in the data set on Poliovirus 3 it was 10 µM. The CC50 was greater than 200 µM in the data set with LLC-MK2 and 18.8 µM in data set [1] (hela-rw). Besides, the selectivity ratio in [2] is greater than 153; in data set [3] it was 9.9; in [4], 1.9; in data set [5] it was 1.9.
